# Measurements: ChEMBL document CHEMBL1821606, “Bioactive prenylogous cannabinoid from fiber hemp (Cannabis sativa)” (J Nat Prod, 2011)
# Experiments:
# [1] = biological target: T1, Transient receptor potential cation channel subfamily A member 1 (Rattus norvegicus, UniProt Q6RI86); assay: Antagonist activity at rat recombinant TRPA1 receptor expressed in HEK293 cells assessed as inhibition of 100 uM allyl isothiocyanate-induced stimulation of intracellular calcium level using Fluo4-AM dye based fluorimetric assay; assay type: functional, cell-based
# T1 sequence (Q6RI86 whole entry): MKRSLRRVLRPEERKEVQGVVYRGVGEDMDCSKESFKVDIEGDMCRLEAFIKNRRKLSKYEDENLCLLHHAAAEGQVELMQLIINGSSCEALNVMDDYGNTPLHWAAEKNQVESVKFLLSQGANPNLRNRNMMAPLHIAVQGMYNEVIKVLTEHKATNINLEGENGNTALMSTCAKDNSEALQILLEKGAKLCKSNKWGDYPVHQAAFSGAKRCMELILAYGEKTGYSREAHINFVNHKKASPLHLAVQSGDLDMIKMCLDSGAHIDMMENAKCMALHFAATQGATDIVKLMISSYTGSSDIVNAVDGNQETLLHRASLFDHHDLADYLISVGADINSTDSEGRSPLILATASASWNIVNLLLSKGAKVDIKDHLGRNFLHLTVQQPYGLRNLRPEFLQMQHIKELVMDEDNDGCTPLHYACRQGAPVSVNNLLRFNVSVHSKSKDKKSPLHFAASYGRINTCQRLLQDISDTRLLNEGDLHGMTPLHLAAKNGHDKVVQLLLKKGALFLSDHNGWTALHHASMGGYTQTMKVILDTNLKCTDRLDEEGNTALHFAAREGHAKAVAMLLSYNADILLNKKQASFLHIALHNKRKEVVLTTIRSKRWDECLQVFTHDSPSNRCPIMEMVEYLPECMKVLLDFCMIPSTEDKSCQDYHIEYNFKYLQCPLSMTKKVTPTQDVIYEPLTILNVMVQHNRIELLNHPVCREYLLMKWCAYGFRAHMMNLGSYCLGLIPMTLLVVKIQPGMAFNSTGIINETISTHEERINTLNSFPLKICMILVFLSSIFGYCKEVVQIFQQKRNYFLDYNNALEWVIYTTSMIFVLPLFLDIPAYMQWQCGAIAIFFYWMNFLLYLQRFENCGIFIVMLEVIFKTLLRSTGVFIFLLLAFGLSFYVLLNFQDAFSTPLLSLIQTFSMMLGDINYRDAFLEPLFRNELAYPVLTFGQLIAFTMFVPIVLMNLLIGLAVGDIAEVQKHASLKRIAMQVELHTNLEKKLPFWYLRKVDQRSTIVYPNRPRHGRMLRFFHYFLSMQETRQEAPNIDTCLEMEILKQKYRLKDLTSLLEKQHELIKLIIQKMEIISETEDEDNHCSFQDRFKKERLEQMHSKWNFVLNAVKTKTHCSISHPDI
# In short: (§1)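 Fluo-4 AM loaded stable HEK293 cells in Tyrode's buffer, read at 25 °C (ex 488/em 516 nm). Test compound added to the cuvette 5 min before the agonist: capsaicin 0.1 μM (TRPV1), AITC 100 μM (TRPA1), LPC 3 μM (TRPV2). Agonist alone taken as 100%. IC50 for half-maximal inhibition from curve fit. At least triplicate.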
# [2] = biological target: T1, Transient receptor potential cation channel subfamily A member 1; assay: Agonist activity at rat recombinant TRPA1 receptor expressed in HEK293 cells assessed as stimulation of intracellular calcium level using Fluo4-AM dye based fluorimetric assay; assay type: functional, cell-based
# In short: (§2)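 Stable HEK293 lines (G-418 selected, expression checked by qPCR) loaded 1 h at room temperature with Fluo-4 AM 4 μM. Cells washed and resuspended in Tyrode's buffer pH 7.4. Fluorescence (ex 488/em 516 nm) read in a stirred cuvette at 25 °C before and after test compound at various concentrations. EC50 from sigmoidal variable-slope fit. At least triplicate.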
# [3] = biological target: T2, Transient receptor potential cation channel subfamily V member 1 (Homo sapiens, UniProt Q8NER1); assay: Agonist activity at human TRPv1 receptor expressed in HEK293 cells assessed as stimulation of intracellular calcium level using Fluo4-AM dye based fluorimetric assay relative to 4 uM ionomycin; assay type: functional, cell-based
# T2 sequence (Q8NER1 whole entry): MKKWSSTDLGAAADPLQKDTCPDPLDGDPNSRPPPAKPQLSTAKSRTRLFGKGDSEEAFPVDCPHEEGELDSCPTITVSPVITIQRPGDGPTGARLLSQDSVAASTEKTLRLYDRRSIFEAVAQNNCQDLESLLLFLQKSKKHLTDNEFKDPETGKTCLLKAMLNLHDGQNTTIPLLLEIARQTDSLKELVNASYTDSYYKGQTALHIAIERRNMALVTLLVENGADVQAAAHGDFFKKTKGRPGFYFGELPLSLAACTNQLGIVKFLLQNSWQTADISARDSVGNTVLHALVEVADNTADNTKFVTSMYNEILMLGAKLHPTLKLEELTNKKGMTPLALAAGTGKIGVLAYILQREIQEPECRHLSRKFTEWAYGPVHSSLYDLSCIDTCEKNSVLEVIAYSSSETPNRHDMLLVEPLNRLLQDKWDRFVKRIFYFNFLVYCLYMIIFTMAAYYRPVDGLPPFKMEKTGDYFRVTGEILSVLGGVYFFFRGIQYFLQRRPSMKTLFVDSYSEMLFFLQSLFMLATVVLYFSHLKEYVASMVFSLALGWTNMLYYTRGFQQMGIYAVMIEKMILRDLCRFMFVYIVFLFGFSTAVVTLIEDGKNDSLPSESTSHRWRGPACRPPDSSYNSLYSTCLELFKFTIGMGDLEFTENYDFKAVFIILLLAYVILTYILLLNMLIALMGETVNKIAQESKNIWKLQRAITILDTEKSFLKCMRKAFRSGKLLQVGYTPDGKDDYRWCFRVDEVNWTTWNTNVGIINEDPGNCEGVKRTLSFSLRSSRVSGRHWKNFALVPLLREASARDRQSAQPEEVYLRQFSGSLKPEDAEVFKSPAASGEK
# Cannabinoid receptor 1 = Cannabinoid receptor 1 (Homo sapiens, UniProt P21554); assay: Displacement of [3H]-CP-55,940 from human recombinant CB1 receptor expressed in HEK293 cells membrane incubated for 90 mins; assay type: cell membranes
# Chain of Cannabinoid receptor 1 (P21554 whole entry): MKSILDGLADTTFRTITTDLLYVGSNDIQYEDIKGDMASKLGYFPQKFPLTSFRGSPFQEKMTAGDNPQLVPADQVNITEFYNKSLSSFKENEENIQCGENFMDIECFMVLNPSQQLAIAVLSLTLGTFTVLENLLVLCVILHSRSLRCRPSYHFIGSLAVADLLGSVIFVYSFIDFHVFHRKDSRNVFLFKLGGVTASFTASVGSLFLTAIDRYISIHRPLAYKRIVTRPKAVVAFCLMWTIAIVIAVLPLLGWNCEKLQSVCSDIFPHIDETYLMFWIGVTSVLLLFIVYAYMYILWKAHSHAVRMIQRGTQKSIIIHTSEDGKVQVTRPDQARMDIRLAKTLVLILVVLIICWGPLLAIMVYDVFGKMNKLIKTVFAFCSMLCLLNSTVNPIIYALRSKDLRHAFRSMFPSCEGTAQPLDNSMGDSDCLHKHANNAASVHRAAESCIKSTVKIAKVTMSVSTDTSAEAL
# [4] = biological target: T3, Transient receptor potential cation channel subfamily V member 2 (Rattus norvegicus, UniProt Q9WUD2); assay: Antagonist activity at rat recombinant TRPV2 receptor expressed in HEK293 cells assessed as inhibition of 3 uM lysophosphatidylcholine-induced stimulation of intracellular calcium level using Fluo4-AM dye based fluorimetric assay; assay type: functional, cell-based; in short: as §1
# T3 sequence (Q9WUD2 whole entry): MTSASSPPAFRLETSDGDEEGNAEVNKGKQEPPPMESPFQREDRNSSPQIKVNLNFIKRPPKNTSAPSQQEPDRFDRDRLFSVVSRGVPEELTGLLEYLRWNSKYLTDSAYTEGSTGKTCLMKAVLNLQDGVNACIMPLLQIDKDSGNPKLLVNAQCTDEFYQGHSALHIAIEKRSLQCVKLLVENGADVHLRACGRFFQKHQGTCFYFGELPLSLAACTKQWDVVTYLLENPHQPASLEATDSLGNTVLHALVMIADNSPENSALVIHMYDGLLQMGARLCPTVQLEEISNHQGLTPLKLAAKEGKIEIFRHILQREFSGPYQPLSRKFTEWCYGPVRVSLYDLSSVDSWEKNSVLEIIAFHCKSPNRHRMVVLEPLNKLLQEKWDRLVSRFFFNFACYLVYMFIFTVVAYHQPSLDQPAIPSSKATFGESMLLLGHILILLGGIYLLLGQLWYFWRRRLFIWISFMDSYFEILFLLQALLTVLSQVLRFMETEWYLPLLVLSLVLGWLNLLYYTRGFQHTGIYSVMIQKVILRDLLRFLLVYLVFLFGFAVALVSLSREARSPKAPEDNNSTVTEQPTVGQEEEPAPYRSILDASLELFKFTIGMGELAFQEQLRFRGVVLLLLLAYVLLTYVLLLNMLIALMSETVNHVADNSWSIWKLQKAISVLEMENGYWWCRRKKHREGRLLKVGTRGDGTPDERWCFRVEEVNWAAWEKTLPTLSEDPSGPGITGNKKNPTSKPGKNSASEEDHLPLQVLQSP
# [5] = biological target: T2, Transient receptor potential cation channel subfamily V member 1; assay: Antagonist activity at human TRPv1 receptor expressed in HEK293 cells assessed as inhibition of 0.1 um capsaicin-induced stimulation of intracellular calcium level using Fluo4-AM dye based fluorimetric assay; assay type: functional, cell-based; in short: as §1
# [6] = biological target: Transient receptor potential cation channel subfamily M member 8 (Rattus norvegicus, UniProt Q8R455); assay: Antagonist activity at rat recombinant TRPM8 receptor expressed in HEK293 cells assessed as inhibition of 0.25 uM icilin-induced stimulation of intracellular calcium level using Fluo4-AM dye based fluorimetric assay; assay type: functional, cell-based
# Chain of Transient receptor potential cation channel subfamily M member 8 (Q8R455 whole entry): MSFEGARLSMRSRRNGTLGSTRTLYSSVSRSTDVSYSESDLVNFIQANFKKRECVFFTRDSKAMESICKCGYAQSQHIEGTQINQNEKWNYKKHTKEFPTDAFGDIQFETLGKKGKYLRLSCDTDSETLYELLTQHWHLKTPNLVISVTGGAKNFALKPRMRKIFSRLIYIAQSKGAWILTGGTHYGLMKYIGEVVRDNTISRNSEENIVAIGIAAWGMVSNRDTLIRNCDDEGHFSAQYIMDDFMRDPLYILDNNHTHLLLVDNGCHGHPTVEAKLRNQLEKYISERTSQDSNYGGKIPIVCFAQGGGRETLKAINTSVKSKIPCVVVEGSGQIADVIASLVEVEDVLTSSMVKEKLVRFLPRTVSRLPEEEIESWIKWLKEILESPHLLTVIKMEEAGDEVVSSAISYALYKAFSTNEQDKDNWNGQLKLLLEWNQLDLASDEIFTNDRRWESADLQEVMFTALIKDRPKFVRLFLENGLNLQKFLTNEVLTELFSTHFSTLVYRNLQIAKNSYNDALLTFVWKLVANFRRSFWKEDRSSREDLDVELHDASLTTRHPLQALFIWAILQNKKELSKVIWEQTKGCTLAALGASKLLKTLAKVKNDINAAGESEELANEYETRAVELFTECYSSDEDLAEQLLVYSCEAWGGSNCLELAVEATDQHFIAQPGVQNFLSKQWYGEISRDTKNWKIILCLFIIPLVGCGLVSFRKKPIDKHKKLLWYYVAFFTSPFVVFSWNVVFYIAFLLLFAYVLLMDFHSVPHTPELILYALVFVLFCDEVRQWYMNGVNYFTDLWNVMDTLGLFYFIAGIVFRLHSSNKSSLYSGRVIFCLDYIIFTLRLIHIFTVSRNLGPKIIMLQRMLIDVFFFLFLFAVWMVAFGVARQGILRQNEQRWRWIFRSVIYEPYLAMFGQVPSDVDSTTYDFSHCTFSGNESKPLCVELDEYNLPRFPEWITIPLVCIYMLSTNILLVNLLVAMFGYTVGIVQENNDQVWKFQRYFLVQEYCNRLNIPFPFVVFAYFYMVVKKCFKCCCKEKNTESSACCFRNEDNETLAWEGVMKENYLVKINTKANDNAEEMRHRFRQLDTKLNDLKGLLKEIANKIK
# In short: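 Fluo-4 AM loaded rat TRPM8 HEK293 cells in Tyrode's buffer, read at 22 °C with a Peltier-controlled cuvette. Compound added 5 min before 0.25 μM icilin, whose effect alone was taken as 100%. IC50 for half-maximal inhibition from curve fit. At least triplicate.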
# [7] = biological target: T2, Transient receptor potential cation channel subfamily V member 1; assay: Agonist activity at human TRPv1 receptor expressed in HEK293 cells assessed as stimulation of intracellular calcium level using Fluo4-AM dye based fluorimetric assay; assay type: functional, cell-based; in short: as §2
# [8] = biological target: Transient receptor potential cation channel subfamily A member 1 (Rattus norvegicus) (UniProt Q6RI86); assay: Agonist activity at rat recombinant TRPA1 receptor expressed in HEK293 cells assessed as stimulation of intracellular calcium level using Fluo4-AM dye based fluorimetric assay relative to allyl isothiocyanate; assay type: functional, cell-based
# Chain of Transient receptor potential cation channel subfamily A member 1 (Rattus norvegicus) (Q6RI86 whole entry): as the sequence (Q6RI86 whole entry) above
# [9] = biological target: T3, Transient receptor potential cation channel subfamily V member 2; assay: Agonist activity at rat recombinant TRPV2 receptor expressed in HEK293 cells assessed as stimulation of intracellular calcium level using Fluo4-AM dye based fluorimetric assay; assay type: functional, cell-based; in short: as §2
# [10] = biological target: T4, Transient receptor potential cation channel subfamily V member 2 (Rattus norvegicus) (UniProt Q9WUD2); assay: Agonist activity at rat recombinant TRPV2 receptor expressed in HEK293 cells assessed as stimulation of intracellular calcium level using Fluo4-AM dye based fluorimetric assay relative to 4 uM ionomycin; assay type: functional, cell-based
# T4 sequence (whole entry): T3 sequence (Q9WUD2 whole entry)
# Cannabinoid receptor 2 = Cannabinoid receptor 2 (Homo sapiens, UniProt P34972); assay: Displacement of [3H]-CP-55,940 from human recombinant CB2 receptor expressed in HEK293 cells membrane incubated for 90 mins; assay type: cell membranes
# Chain of Cannabinoid receptor 2 (P34972 whole entry): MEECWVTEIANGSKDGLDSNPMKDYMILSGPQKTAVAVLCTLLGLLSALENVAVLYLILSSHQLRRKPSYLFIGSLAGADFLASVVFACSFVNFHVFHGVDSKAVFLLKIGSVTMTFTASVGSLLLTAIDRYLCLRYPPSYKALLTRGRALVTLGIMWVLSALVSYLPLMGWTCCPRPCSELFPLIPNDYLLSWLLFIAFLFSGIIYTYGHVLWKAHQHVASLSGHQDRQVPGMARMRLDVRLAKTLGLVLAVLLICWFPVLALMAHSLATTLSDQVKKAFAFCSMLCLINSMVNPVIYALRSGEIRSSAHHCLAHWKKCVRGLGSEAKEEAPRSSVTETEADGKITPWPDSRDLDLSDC
structure (smiles),measurement,setting,value
CCCCCc1cc(O)c(C/C=C(\C)CC/C=C(\C)CCC=C(C)C)c(O)c1 [SESQUICANNABIGEROL],IC50,[1],1.2 µM
same,EC50,[2],1700 nM
same,Emax,[3],38.8%
same,IC50,Cannabinoid receptor 1,3.27 µM
same,Ki,Cannabinoid receptor 1,750 nM
same,IC50,[4],2300 nM
same,IC50,[5],5.7 µM
same,IC50,[6],950 nM
same,EC50,[7],4400 nM
same,Emax,[8],164%
same,EC50,[9],2700 nM
same,Emax,[10],56%
same,IC50,Cannabinoid receptor 2,710 nM
same,Ki,Cannabinoid receptor 2,180 nM
CCCCCc1cc(O)c(C/C=C(\C)CCC=C(C)C)c(O)c1 [CANNABIGEROL],IC50,[1],13 µM
same,EC50,[2],700 nM
same,Emax,[3],33.8%
same,IC50,Cannabinoid receptor 1,3.31 µM
same,Ki,Cannabinoid receptor 1,760 nM
same,IC50,[4],1500 nM
same,IC50,[5],2.6 µM
same,IC50,[6],160 nM
same,EC50,[7],1300 nM
same,Emax,[8],99.9%
same,EC50,[9],1700 nM
same,Emax,[10],73.6%
same,IC50,Cannabinoid receptor 2,3460 nM
same,Ki,Cannabinoid receptor 2,880 nM
